# Test results taken from ChEMBL document CHEMBL3525999, “In vivo biliary clearance should be predicted by intrinsic biliary clearance in sandwich-cultured hepatocytes” (Drug Metab Dispos, 2012).
# Legend:
# [1] = In vivo intrinsic biliary clearance in iv dosed Sprague-Dawley rat by LC-MS/MS analysis; format: ADME, organism-based, Bile
# [2] = In vivo apparent biliary clearance in iv dosed Sprague-Dawley rat by LC-MS/MS analysis; format: ADME, organism-based, Bile
# [3] = Drug uptake in iv dosed Sprague-Dawley rat liver after 5 hrs by LC-MS/MS analysis; format: ADME, organism-based; conditions: read-out: Drug uptake
# Method in brief: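 Rats (9 weeks old) were anesthetized with isoflurane, and the femoral vein and common bile duct were cannulated; animals were held in Bollman cages. Compound (1 mg/mL in saline, or in saline:dimethylacetamide 1:1) was infused IV at 0.2 mL/h to reach steady-state plasma levels. Livers were taken 5 h after infusion start, extracted with acetonitrile containing internal standard, and analyzed by LC-MS/MS. n = 5.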
# [4] = Unbound fraction in Sprague-Dawley rat plasma at 100 uM by equilibrium dialysis method
# [5] = tested on: Hepatocyte; assay: Drug uptake in sandwich cultured Sprague-Dawley rat hepatocytes by LC-MS/MS analysis; format: ADME, cell-based
# Method in brief: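 Hepatocytes came from male Sprague-Dawley rats by two-step collagenase perfusion (viability >90%). They were seeded at 5 × 10^5 cells/well on collagen, overlaid with Matrigel 0.25 mg/mL on day 2, and cultured 72 h. Cells were preincubated 10 min at 37°C in HBSS or Ca2+/Mg2+-free HBSS with 1 mmol/L EGTA. Substrate (0.5 or 1 μmol/L) was incubated 15 min. Cells were then rinsed ice-cold, lysed in Triton X-100, and analyzed by LC-MS/MS, normalized to BCA protein. n = 3.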
# [6] = Biliary excretion in Eisai hyperbilirubinemic mutant rat at 20 mg/kg, iv administered as single dose by HPLC analysis; format: ADME, organism-based; set-up: dose 20 mg/kg, route intravenous; conditions: bile, read-out: Drug excretion
# [7] = Total clearance in Eisai hyperbilirubinemic mutant rat at 20 mg/kg, iv administered as single dose by HPLC analysis; format: ADME, organism-based; set-up: dose 20 mg/kg, route intravenous; conditions: in vivo
# [8] = Biliary excretion in rat; format: ADME; conditions: bile, read-out: Drug excretion
# [9] = Total clearance in rat; format: ADME, organism-based; conditions: in vivo
Compound,CL [1],CL(app) [2],concentration at 5 h [3],fraction unbound at 100 µM [4],Drug uptake [5],dose excreted [6],clearance [7],dose excreted [8],clearance [9]
CCCCC(=O)N(Cc1ccc(-c2ccccc2-c2nnn[nH]2)cc1)[C@H](C(=O)O)C(C)C,1.18 mL/min/kg,3.5 mL/min/kg,17.4 µM,0.003,17.5 µmol/L,,,,
CO[C@@]1(NC(=O)CSCC#N)C(=O)N2C(C(=O)O)=C(CSc3nnnn3C)CS[C@@H]21 [CEFMETAZOLE],3.57 mL/min/kg,6.22 mL/min/kg,5.1 µM,0.738,11.4 µmol/L,,,,
CCN1CCN(C(=O)N[C@@H](C(=O)N[C@@H]2C(=O)N3C(C(=O)O)=C(CSc4nnnn4C)CS[C@H]23)c2ccc(O)cc2)C(=O)C1=O [CEFOPERAZONE],,,2.5 µM,,2.6 µmol/L,,,,
Cc1cc(O)c(C(=O)N[C@@H](C(=O)N[C@@H]2C(=O)N3C(C(=O)O)=C(CSc4nnnn4C)CS[C@H]23)c2ccc(O)cc2)cn1 [CEFPIRAMIDE],3.357 mL/min/kg,4.72 mL/min/kg,2.6 µM,0.158,1 µmol/L,57.8%,8.15 mL/min/kg,,
CCCc1nc(C(C)(C)O)c(C(=O)O)n1Cc1ccc(-c2ccccc2-c2nnn[nH]2)cc1 [OLMESARTAN],1.11 mL/min/kg,2.8 mL/min/kg,19.1 µM,0.01,26 µmol/L,,,,
CC[C@H](C)C(=O)O[C@H]1C[C@H](O)C=C2C=C[C@H](C)[C@H](CC[C@@H](O)C[C@@H](O)CC(=O)O)[C@H]21 [PRAVASTATIN],6.723 mL/min/kg,27.4 mL/min/kg,1.9 µM,0.705,1.9 µmol/L,,,,
CC(C)c1nc(N(C)S(C)(=O)=O)nc(-c2ccc(F)cc2)c1/C=C/[C@@H](O)C[C@@H](O)CC(=O)O [ROSUVASTATIN],2.505 mL/min/kg,24.17 mL/min/kg,7.1 µM,0.035,11.8 µmol/L,,,,
CC[C@@]1(O)C(=O)OCc2c1cc1n(c2=O)Cc2cc3c(CN(C)C)c(O)ccc3nc2-1 [TOPOTECAN],0.458 mL/min/kg,5.3 mL/min/kg,6.9 µM,0.747,3.3 µmol/L,,,13.2%,40.1 mL/min/kg
